Type in all cases: cell-based
The target in assay [1] is T1, 17-beta-hydroxysteroid dehydrogenase type 3 (Homo sapiens) (UniProt P37058).
T1 sequence (whole entry): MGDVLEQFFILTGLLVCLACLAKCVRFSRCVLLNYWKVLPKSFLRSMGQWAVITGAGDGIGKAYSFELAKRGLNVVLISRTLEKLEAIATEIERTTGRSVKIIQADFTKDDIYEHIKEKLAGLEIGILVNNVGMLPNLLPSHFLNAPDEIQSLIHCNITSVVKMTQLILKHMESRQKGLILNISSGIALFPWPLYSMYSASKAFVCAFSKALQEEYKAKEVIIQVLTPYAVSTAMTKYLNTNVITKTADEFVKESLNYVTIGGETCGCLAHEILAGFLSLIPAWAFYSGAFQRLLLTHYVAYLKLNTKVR
The assay is described as follows: Inhibition of 17Beta-HSD3 expressed in homogenized HEK293 cells assessed as transformation of [14C]-4-androstene-3,17-dione into [14C]-testosterone in presence of NADPH at 1 uM. The procedure, abridged: (§1)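 HEK-293 cells overexpressing 17β-HSD3 were briefly homogenized. The enzyme assay measured conversion of 50 nM [4-14C]-4-androstene-3,17-dione to [14C]-testosterone with NADPH in excess (5 mM). Inhibitor was dissolved in ethanol, and the ethanol-only control was used to derive % inhibition at each concentration. Error 10%.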

In assay [2] the target is T1, 17-beta-hydroxysteroid dehydrogenase type 3 (Homo sapiens). The assay is described as follows: Inhibition of 17Beta-HSD3 expressed in intact HEK293 cells assessed as transformation of [14C]-4-androstene-3,17-dione into [14C]-testosterone in presence of NADPH at 0.1 uM after 1 hr incubation. The procedure, abridged: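 HEK-293 cells were grown in MEM with 10% FBS at 37 °C under 5% CO2, seeded at 200,000 cells/well, and transfected with 2 µg/well of a 17β-HSD3 expression plasmid. Intact cells then got 50 nM [4-14C]-4-androstene-3,17-dione plus inhibitor in ethanol (0.5% v/v) for 1 h. Radiolabelled steroids were extracted from the medium and quantified. Triplicate; % transformation was used to derive IC50.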

Assay [3] shares this target. Briefly: Inhibition of 17Beta-HSD3 expressed in homogenized HEK293 cells assessed as transformation of [14C]-4-androstene-3,17-dione into [14C]-testosterone in presence of NADPH at 0.1 uM. The essentials:
as §1

Assay [4] shares this target. Briefly: Inhibition of 17Beta-HSD3 expressed in homogenized HEK293 cells assessed as transformation of [14C]-4-androstene-3,17-dione into [14C]-testosterone in presence of NADPH at 0.01 uM. The procedure, abridged:
as §1

Consider `Cc1cccc(S(=O)(=O)CCN2C[C@]3(CC[C@@]4(C)[C@@H](CC[C@@H]5[C@@H]4CC[C@]4(C)C(=O)CC[C@@H]54)C3)OC2=O)c1`, for which the inhibition in assay [1] is 93%; in assay [2] it was 5%; in assay [3], 52%; in assay [4] it was 0%.
As for `C[C@]12CC[C@](O)(CN3CCN(Cc4ccc(C(F)(F)F)cc4C(F)(F)F)CC3)C[C@@H]1CC[C@@H]1[C@@H]2CC[C@]2(C)C(=O)CC[C@@H]12`, the inhibition in assay [2] was 16%; in assay [3] it was 75%; in assay [4], 22%.
For the molecule `C[C@@H]1CN(C(=O)c2ccccc2)[C@@H](C)CN1C[C@@]1(O)CC[C@@]2(C)[C@@H](CC[C@@H]3[C@@H]2CC[C@]2(C)C(=O)CC[C@@H]32)C1`, the results for the inhibition in assay [2], in assay [3] and in assay [4] were 78%, 87% and 24%, respectively.
Taken in the same sequence, the figures for `C[C@]12CC[C@](O)(CN3CCN(Cc4ccc(C(F)(F)F)cc4)CC3)C[C@@H]1CC[C@@H]1[C@@H]2CC[C@]2(C)C(=O)CC[C@@H]12` were 33%, 81% and 14%.
In the case of `C[C@]12CC[C@](O)(CN3CCN(S(=O)(=O)c4ccc(C(F)(F)F)cc4)CC3)C[C@@H]1CC[C@@H]1[C@@H]2CC[C@]2(C)C(=O)CC[C@@H]12`, the inhibition in assay [2] is 34%; in assay [3] it was 78%; in assay [4], 21%.
Consider `C[C@@H]1CN(C(=O)c2ccc(C(F)(F)F)cc2)[C@@H](C)CN1C[C@@]1(O)CC[C@@]2(C)[C@@H](CC[C@@H]3[C@@H]2CC[C@]2(C)C(=O)CC[C@@H]32)C1`, for which the inhibition in assay [2] came out at 61%; in assay [3], 91%; in assay [4], 17%.
For the molecule `C[C@]12CC[C@](O)(CN3CCN(C(=O)c4ccccc4C(F)(F)F)CC3)C[C@@H]1CC[C@@H]1[C@@H]2CC[C@]2(C)C(=O)CC[C@@H]12`, the inhibition in assay [2] stood at 62%; in assay [3] it was 86%; in assay [4], 31%.
As for `C[C@]12CC[C@](O)(CN3CCN(C(=O)c4ccccc4)CC3)C[C@@H]1CC[C@@H]1[C@@H]2CC[C@]2(C)C(=O)CC[C@@H]12`, the values for the inhibition in assay [2], in assay [3] and in assay [4] were 50%, 76% and 17%, respectively.
For the molecule `C[C@]12CC[C@](O)(CN3CCN(C(=O)c4cccc(C(F)(F)F)c4)CC3)C[C@@H]1CC[C@@H]1[C@@H]2CC[C@]2(C)C(=O)CC[C@@H]12`, the inhibition in assay [2] was 91%; in assay [3], 92%; in assay [4] it was 10%.
Turning to `C[C@]12CC[C@@]3(C[C@@H]1CC[C@@H]1[C@@H]2CC[C@]2(C)C(=O)CC[C@@H]12)CN(Cc1ccc(C(F)(F)F)nc1)C(=O)O3`, the inhibition stood at 36% in assay [2], 65% in assay [3] and 3% in assay [4].
In the case of `C[C@]12CC[C@](O)(CN3CCN(Cc4cc(C(F)(F)F)cc(C(F)(F)F)c4)CC3)C[C@@H]1CC[C@@H]1[C@@H]2CC[C@]2(C)C(=O)CC[C@@H]12`, the inhibition worked out at 25% in assay [2], 83% in assay [3] and 25% in assay [4].
On to `C[C@]12CC[C@](O)(CN3CCN(C(=O)c4ccc(C(F)(F)F)cc4)CC3)C[C@@H]1CC[C@@H]1[C@@H]2CC[C@]2(C)C(=O)CC[C@@H]12`, for which the inhibition turned out to be 56% in assay [2], 84% in assay [3] and 22% in assay [4].
On to `C[C@@H]1CN(Cc2ccccc2C(F)(F)F)[C@@H](C)CN1C[C@@]1(O)CC[C@@]2(C)[C@@H](CC[C@@H]3[C@@H]2CC[C@]2(C)C(=O)CC[C@@H]32)C1`, for which the inhibition was found to be 36% in assay [2], 85% in assay [3] and 22% in assay [4].
With `C[C@]12CC[C@@]3(C[C@@H]1CC[C@@H]1[C@@H]2CC[C@]2(C)C(=O)CC[C@@H]12)CN(Cc1ccccc1C(F)(F)F)C(=O)O3`, the inhibition in assay [2] is 35%; in assay [3], 81%; in assay [4], 17%.
`C[C@@H]1CN(Cc2cc(C(F)(F)F)ccc2C(F)(F)F)[C@@H](C)CN1C[C@@]1(O)CC[C@@]2(C)[C@@H](CC[C@@H]3[C@@H]2CC[C@]2(C)C(=O)CC[C@@H]32)C1`: the inhibition in assay [2] stood at 23%; in assay [3], 71%; in assay [4] it was 16%.
Taken in the same sequence, the figures for `C[C@]12CC[C@@]3(C[C@@H]1CC[C@@H]1[C@@H]2CC[C@]2(C)C(=O)CC[C@@H]12)CN(Cc1ccc(C(F)(F)F)cc1)C(=O)O3` were 43%, 80% and 25%.
As for `C[C@]12CC[C@](O)(CN3CCN(Cc4cc(C(F)(F)F)ccc4C(F)(F)F)CC3)C[C@@H]1CC[C@@H]1[C@@H]2CC[C@]2(C)C(=O)CC[C@@H]12`, the inhibition in assay [2] stood at 12%; in assay [3], 85%; in assay [4] it was 18%.
Turning to `COc1cccc(CN2CCN(C[C@@]3(O)CC[C@@]4(C)[C@@H](CC[C@@H]5[C@@H]4CC[C@]4(C)C(=O)CC[C@@H]54)C3)CC2)c1`, the inhibition in assay [2] was determined as 47%; in assay [3], 83%; in assay [4] it was 21%.
For the molecule `C[C@]12CC[C@@]3(C[C@@H]1CC[C@@H]1[C@@H]2CC[C@]2(C)C(=O)CC[C@@H]12)CN(Cc1cccc(C(F)(F)F)c1)C(=O)O3`, the inhibition in assay [2] stood at 36%; in assay [3] it was 80%; in assay [4], 16%.
Regarding `C[C@@H]1CN(S(=O)(=O)c2cccc(C(F)(F)F)c2)[C@@H](C)CN1C[C@@]1(O)CC[C@@]2(C)[C@@H](CC[C@@H]3[C@@H]2CC[C@]2(C)C(=O)CC[C@@H]32)C1`, the inhibition in assay [2] came to 77%; in assay [3], 91%; in assay [4], 32%.
Taken in the same sequence, the figures for `C[C@@H]1CN(Cc2ccc(C(F)(F)F)cc2)[C@@H](C)CN1C[C@@]1(O)CC[C@@]2(C)[C@@H](CC[C@@H]3[C@@H]2CC[C@]2(C)C(=O)CC[C@@H]32)C1` were 36%, 87% and 14%.
Take `C[C@]12CC[C@](O)(CN3CCN(S(=O)(=O)c4ccccc4C(F)(F)F)CC3)C[C@@H]1CC[C@@H]1[C@@H]2CC[C@]2(C)C(=O)CC[C@@H]12`: the figures for the inhibition in assay [2], in assay [3] and in assay [4] were 63%, 92% and 45%, respectively.
Taken in the same sequence, the figures for `C[C@]12CC[C@@]3(C[C@@H]1CC[C@@H]1[C@@H]2CC[C@]2(C)C(=O)CC[C@@H]12)CN(Cc1cc(C(F)(F)F)cc(C(F)(F)F)c1)C(=O)O3` were 35%, 66% and 12%.
With `C[C@@H]1CN(C(=O)C2CCCCC2)[C@@H](C)CN1C[C@@]1(O)CC[C@@]2(C)[C@@H](CC[C@@H]3[C@@H]2CC[C@]2(C)C(=O)CC[C@@H]32)C1`, the inhibition in assay [2] came out at 77%; in assay [3] it was 90%; in assay [4] it was 24%.
Taken in the same sequence, the figures for `C[C@@H]1CN(C(=O)c2cccc(C(F)(F)F)c2)[C@@H](C)CN1C[C@@]1(O)CC[C@@]2(C)[C@@H](CC[C@@H]3[C@@H]2CC[C@]2(C)C(=O)CC[C@@H]32)C1` were 70%, 89% and 28%.
On to `C[C@]12CC[C@](O)(CN3CCN(Cc4cccc(C(F)(F)F)c4)CC3)C[C@@H]1CC[C@@H]1[C@@H]2CC[C@]2(C)C(=O)CC[C@@H]12`, for which the inhibition in assay [2] came out at 52%; in assay [3], 88%; in assay [4] it was 51%.
Consider `C[C@@H]1CN(S(=O)(=O)c2ccc(C(F)(F)F)cc2)[C@@H](C)CN1C[C@@]1(O)CC[C@@]2(C)[C@@H](CC[C@@H]3[C@@H]2CC[C@]2(C)C(=O)CC[C@@H]32)C1`, for which the inhibition came out at 47% in assay [2], 92% in assay [3] and 79% in assay [4].
Take `C[C@@H]1CN(Cc2cc(C(F)(F)F)cc(C(F)(F)F)c2)[C@@H](C)CN1C[C@@]1(O)CC[C@@]2(C)[C@@H](CC[C@@H]3[C@@H]2CC[C@]2(C)C(=O)CC[C@@H]32)C1`: the inhibition in assay [2] stood at 16%; in assay [3], 74%; in assay [4], 25%.
Turning to `C[C@]12CC[C@](O)(CN3CCN(Cc4ccccc4C(F)(F)F)CC3)C[C@@H]1CC[C@@H]1[C@@H]2CC[C@]2(C)C(=O)CC[C@@H]12`, the inhibition in assay [2] came to 20%; in assay [3] it was 86%; in assay [4] it was 18%.
`C[C@@H]1CN(Cc2ccc(C(F)(F)F)cc2C(F)(F)F)[C@@H](C)CN1C[C@@]1(O)CC[C@@]2(C)[C@@H](CC[C@@H]3[C@@H]2CC[C@]2(C)C(=O)CC[C@@H]32)C1`: the inhibition was 21% in assay [2], 71% in assay [3] and 15% in assay [4].
For `COc1cccc(CN2C[C@@H](C)N(C[C@@]3(O)CC[C@@]4(C)[C@@H](CC[C@@H]5[C@@H]4CC[C@]4(C)C(=O)CC[C@@H]54)C3)C[C@@H]2C)c1`, in that order: 50%, 87% and 19%.

A word on the inhibition: it is the share of the control response that was lost under treatment.

The record behind these values is ChEMBL document CHEMBL1811881, “Development of 3-substituted-androsterone derivatives as potent inhibitors of 17β-hydroxysteroid dehydrogenase type 3” (Bioorg Med Chem, 2011).
